This note sets out measurements from ChEMBL document CHEMBL1145895, “A new generation of N-aryl-N'-(1-alkyl-2-chloroethyl)ureas as microtubule disrupters: synthesis, antiproliferative activity, and beta-tubulin alkylation kinetics” (J Med Chem, 2003).

Holding throughout (assay type): functional, cell-based
One test deals with L1210. As to the kind of experiment: In vitro cytotoxic activity required to inhibit murine lymphocytotic leukemia L1210 cell line. As to conditions: Mus musculus. A digest of the protocol: (§1)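 Alamar Blue viability assay. (1-5) × 10³ cells were seeded in RPMI 1640 with 10% bovine calf serum and preincubated 24 h. Increasing drug concentrations from DMSO stocks were added (final DMSO 0.5%) and cells incubated 72 h at 37 °C. Fluorescence read at ex 485/em 590 nm. IC50 is the dose inhibiting growth by 50%, mean of at least three independent determinations.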

In the next test the test system is T-24. Kind of test: In vitro cytotoxic activity required to inhibit human bladder carcinoma T24 cell line. The essentials: as §1
For a further test, the system named is K562. Kind of test: In vitro cytotoxic activity required to inhibit human chronic myelogenous leukemia K-562 cell line. A digest of the protocol:
as §1

A further test relates to HT-29. Kind of test: In vitro cytotoxic activity required to inhibit human colon adenocarcinoma HT-29 cell line. The essentials:
as §1

For the next test, the system named is B16. Kind of test: In vitro cytotoxic activity required to inhibit murine melanoma B16 cell line. As to conditions: Mus musculus. The essentials: as §1
For another test, the system named is MCF7. As to the kind of experiment: In vitro cytotoxic activity required to inhibit human estrogen-sensitive breast adenocarcinoma MCF-7 cell line. The essentials:
as §1

The next test concerns CHO. Kind of test: Cytotoxic activity on wild type CHO10001 cell line expressing mutated tubulin. The following applies: Cricetulus griseus. A digest of the protocol:
as §1

Another test concerns CHO-VV 3-2. Kind of test: Cytotoxic activity on colchicine-resistant CHO-VV 3-2 cell line expressing mutated tubulin. The following applies: Cricetulus griseus. The essentials:
as §1

In the next test the test system is CHO-TAX 5-6. As to the kind of experiment: Cytotoxic activity on paclitaxel-resistant CHO-TAX 5-6 cell line expressing mutated tubulin. The following applies: Cricetulus griseus. A digest of the protocol: as §1

As a reminder, the IC50 is the concentration at which inhibition is half-maximal. As to `C[C@@H](CCl)NC(=O)Nc1ccc2c(c1)Cc1ccccc1-2`, the half-maximal inhibitory concentration (IC50) with L1210 was found to be 17 µM; in the test on T-24, 27 µM; in the test with K562, 19 µM; in the test on HT-29, 28 µM; with B16, 30 µM; with MCF7, 29 µM.
`CCC(C)c1ccc(NC(=O)NCCCl)cc1` (centres undefined): the IC50 in the test with L1210 turned out to be 2 µM; with T-24 it was 3.7 µM; with K562 it was 2 µM; with HT-29 it was 1.8 µM; in the test with B16, 5 µM; with MCF7, 5.2 µM.
For the compound `C[C@@H](CCl)NC(=O)Nc1ccc2c(c1)CCC2`, the IC50 was 41 µM in the test with L1210; 92 µM in the test on T-24; 91 µM with K562; greater than 100 µM with HT-29; greater than 100 µM with B16; greater than 100 µM with MCF7.
For the compound `CC(C)c1ccc(NC(=O)N[C@@H](C)CCl)cc1`, the half-inhibitory concentration (IC50) was 28 µM in the test on L1210; 54 µM with T-24; 33 µM in the test on K562; 65 µM with HT-29; 46 µM with B16; greater than 100 µM in the test with MCF7.
Consider `O=C(NCCCl)Nc1ccc(I)cc1`, for which the half-inhibitory concentration (IC50) in the test on CHO came to 15 µM; in the test with L1210, 3.6 µM; with T-24 it was 12 µM; with CHO-VV 3-2, 23 µM; in the test on K562 it was 6.2 µM; in the test with HT-29, 6 µM. Besides, the half-maximal inhibitory concentration (IC50) in the test with B16 came to 16 µM; with CHO-TAX 5-6 it was 6.1 µM; in the test on MCF7 it was 23 µM.
As for `O=C(NCCCl)Nc1ccc2ccccc2c1`, the 50% inhibitory concentration (IC50) came to 2.9 µM with L1210; 2.5 µM in the test with K562; 2.6 µM in the test on HT-29; 6.3 µM in the test on B16; 7.3 µM in the test with MCF7.
Regarding `C[C@H](CCl)NC(=O)Nc1ccc2c(c1)CCC2`, the IC50 came to 4.2 µM in the test on L1210; 7.4 µM with T-24; 5 µM in the test with K562; 6.4 µM in the test on HT-29; 11 µM with B16; 11 µM in the test on MCF7.
For `CCC(C)c1ccc(NC(=O)N[C@H](C)CCl)cc1` (some centres undefined), the IC50 was determined as 1.7 µM in the test with L1210; 3.4 µM in the test with T-24; 2 µM in the test on K562; 1.9 µM with HT-29; 4.2 µM in the test with B16; 4.8 µM in the test on MCF7.
As to `C[C@@H](CCl)NC(=O)Nc1ccc2ccccc2c1`, the IC50 was 20 µM in the test on L1210; 71 µM with T-24; 63 µM in the test on K562; 86 µM in the test with HT-29; greater than 100 µM in the test with B16; greater than 100 µM in the test on MCF7.
On to `CC[C@@H](CCl)NC(=O)Nc1ccc(C(C)(C)C)cc1`, for which the half-inhibitory concentration (IC50) with L1210 was 17 µM; in the test on T-24 it was 29 µM; in the test on K562 it was 26 µM; in the test on HT-29, 24 µM; in the test on B16, 27 µM; with MCF7, 60 µM.
`CCC(C)c1ccc(NC(=O)N[C@@H](CC)CCl)cc1` (some centres undefined): the concentration for half-maximal inhibition (IC50) in the test with L1210 was 12 µM; with T-24, 38 µM; with K562, 27 µM; in the test on HT-29, 28 µM; in the test on B16, 27 µM; in the test with MCF7 it was 51 µM.
Take `CC[C@H](CCl)NC(=O)Nc1ccc(C(C)C)cc1`: the IC50 in the test with L1210 was determined as 14 µM; with T-24 it was 32 µM; in the test with K562, 19 µM; with HT-29, 28 µM; in the test with B16 it was 33 µM; in the test with MCF7, 55 µM.
As to `CC(C)c1ccc(NC(=O)N[C@H](C)CCl)cc1`, the IC50 amounted to 0.9 µM in the test on L1210; 1.9 µM with T-24; 0.9 µM in the test with K562; 1 µM in the test on HT-29; 2.3 µM in the test with B16; 2.9 µM in the test with MCF7.
As for `CCC(C)c1ccc(NC(=O)N[C@H](CC)CCl)cc1` (some centres undefined), the concentration for half-maximal inhibition (IC50) with L1210 was 11 µM; with T-24, 28 µM; in the test with K562, 19 µM; in the test on HT-29, 20 µM; in the test on B16 it was 20 µM; in the test with MCF7 it was 38 µM.
With `C[C@@H](CCl)NC(=O)Nc1ccc(I)cc1`, the half-maximal inhibitory concentration (IC50) turned out to be 58 µM with CHO; 47 µM with L1210; 59 µM in the test with T-24; 51 µM in the test with CHO-VV 3-2; 43 µM with K562; 76 µM with HT-29. Further, the IC50 was found to be 93 µM in the test with B16, 54 µM in the test with CHO-TAX 5-6 and 93 µM with MCF7.
As to `CC[C@@H](CCl)NC(=O)Nc1ccc(I)cc1`, the 50% inhibitory concentration (IC50) is 90 µM in the test on L1210; 67 µM in the test with T-24; 63 µM with K562; 79 µM with HT-29; 89 µM with B16; 80 µM with MCF7.
Consider `C[C@H](CCl)NC(=O)Nc1ccc(I)cc1`, for which the IC50 is 2.3 µM in the test with CHO; 0.8 µM in the test with L1210; 1.8 µM with T-24; 4.7 µM in the test with CHO-VV 3-2; 1 µM in the test with K562; 1.3 µM in the test on HT-29. In addition, the IC50 in the test on B16 is 2.1 µM; with CHO-TAX 5-6 it was 0.7 µM; in the test with MCF7 it was 3.2 µM.
Turning to `CC(C)(C)c1ccc(NC(=O)NCCCl)cc1`, the IC50 with CHO amounted to 7.6 µM; in the test with L1210 it was 3.3 µM; in the test with T-24, 6.3 µM; in the test with CHO-VV 3-2, 13 µM; in the test on K562, 3.6 µM; in the test with HT-29 it was 4 µM. In addition, the 50% inhibitory concentration (IC50) in the test with B16 worked out at 8 µM; with CHO-TAX 5-6, 3.1 µM; with MCF7, 11 µM.
As for `C[C@H](CCl)NC(=O)Nc1ccc2c(c1)Cc1ccccc1-2`, the IC50 in the test with L1210 worked out at 4.2 µM; in the test on T-24, 7.4 µM; in the test on K562, 5.1 µM; with HT-29, 6.6 µM; in the test with B16, 9.3 µM; in the test with MCF7, 10 µM.
Regarding `CC(C)c1ccc(NC(=O)NCCCl)cc1`, the IC50 turned out to be 2 µM in the test with L1210; 3.6 µM in the test on T-24; 1.9 µM in the test on K562; 2.3 µM with HT-29; 4.7 µM in the test with B16; 4.7 µM in the test with MCF7.
For `C[C@@H](CCl)NC(=O)Nc1ccc(C(C)(C)C)cc1`, the half-maximal inhibitory concentration (IC50) amounted to 56 µM in the test with CHO; 12 µM with L1210; 41 µM in the test with T-24; 53 µM in the test on CHO-VV 3-2; 47 µM with K562; 48 µM in the test with HT-29. Also, the 50% inhibitory concentration (IC50) was found to be 35 µM in the test with B16, 53 µM with CHO-TAX 5-6 and 84 µM in the test on MCF7.
In the case of `CCC(C)c1ccc(NC(=O)N[C@@H](C)CCl)cc1` (some centres undefined), the concentration for half-maximal inhibition (IC50) in the test on L1210 turned out to be 18 µM; with T-24, 35 µM; in the test with K562, 34 µM; in the test with HT-29 it was 39 µM; in the test with B16 it was 33 µM; in the test on MCF7, 63 µM.
Consider `C[C@H](CCl)NC(=O)Nc1ccc(C(C)(C)C)cc1`, for which the IC50 amounted to 8.1 µM in the test on CHO; 3.4 µM in the test on L1210; 7 µM in the test with T-24; 15 µM in the test with CHO-VV 3-2; 3.8 µM in the test with K562; 3.9 µM with HT-29. Moreover, the half-inhibitory concentration (IC50) in the test on B16 came out at 8.5 µM; with CHO-TAX 5-6 it was 3.6 µM; in the test on MCF7, 10 µM.
Turning to `C[C@H](CCl)NC(=O)Nc1ccc2ccccc2c1`, the 50% inhibitory concentration (IC50) in the test on L1210 amounted to 1.7 µM; with T-24, 4 µM; with K562, 2.3 µM; in the test on HT-29 it was 2.3 µM; in the test with B16, 4.5 µM; in the test with MCF7, 6 µM.
With `CC[C@H](CCl)NC(=O)Nc1ccc(I)cc1`, the IC50 amounted to 87 µM in the test on L1210; 46 µM in the test on T-24; 31 µM with K562; 34 µM in the test on HT-29; 49 µM in the test on B16; 52 µM in the test with MCF7.
For the compound `CC[C@@H](CCl)NC(=O)Nc1ccc(C(C)C)cc1`, the half-inhibitory concentration (IC50) in the test on L1210 was found to be 24 µM; in the test on T-24, 57 µM; in the test on K562, 28 µM; in the test with HT-29, 51 µM; in the test with B16, 46 µM; in the test with MCF7, 72 µM.
Take `CC[C@H](CCl)NC(=O)Nc1ccc(C(C)(C)C)cc1`: the IC50 in the test on L1210 turned out to be 17 µM; in the test with T-24 it was 28 µM; in the test with K562, 28 µM; in the test on HT-29, 25 µM; in the test on B16, 27 µM; with MCF7, 52 µM.
